# Compound activity from PubChem.
# Hits are enriched below; roughly 9.6% of the tested compounds scored in any of these assays.
# PTEN del growth = growth suppression of PTEN-null HCT116, primary screen, cell-based, CellTiter-Glo; HCT116 PTEN-null viability, 60 h; hits give low values; viability, % at 10 µM; 1.2% of 140,000 active; AID 827, 2007;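 active means viability at or below a set limit, 4 SD under the median of all tested compounds, cut at about 3.7% in these data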;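 further: PTEN knockout HCT116 line with beta catenin targeted HCT116 as companion control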
# PMI act satM6P = human PMI activators, high substrate, primary screen, biochemical, fluorescence intensity, near-saturating mannose 6-phosphate; 0.34% of 190,000 active; Mannose-6-phosphate isomerase (Homo sapiens), P34949; AID 1216, 2008; coupled PMI enzyme assay, resazurin fluorescence, 20 min; hits give high values; 1 = untreated enzyme, 0 = substrate-free blank; activation factor at 20 µM;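 active means activation factor of 2 or more at 20 µM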
# Target sequence (P34949 whole entry, looked up): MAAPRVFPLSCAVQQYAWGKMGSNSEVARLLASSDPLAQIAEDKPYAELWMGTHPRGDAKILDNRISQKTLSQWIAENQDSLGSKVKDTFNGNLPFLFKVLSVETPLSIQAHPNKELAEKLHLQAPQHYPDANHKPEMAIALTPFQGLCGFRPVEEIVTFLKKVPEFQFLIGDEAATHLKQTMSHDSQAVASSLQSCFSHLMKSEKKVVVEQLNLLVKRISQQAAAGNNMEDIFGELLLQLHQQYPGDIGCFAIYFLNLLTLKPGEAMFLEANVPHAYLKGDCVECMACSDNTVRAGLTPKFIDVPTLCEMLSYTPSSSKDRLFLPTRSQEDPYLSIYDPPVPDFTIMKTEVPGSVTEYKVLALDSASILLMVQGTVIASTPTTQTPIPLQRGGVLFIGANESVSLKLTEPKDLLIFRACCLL
#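 Test system: Human PMI in coupled enzyme assay | Input: 15 ng/mL PMI | Medium: HEPES-buffered pH 7.4 with magnesium and detergent | Compound: One concentration, 20 µM, in 1% DMSO | Incubation: Enzyme reaction with compound 20 min at room temperature | Detection: Diaphorase-driven resazurin-to-resorufin fluorescence, excitation 544, emission 590 nm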
# L major viab = Leishmania major promastigote growth inhibition, primary screen; Leishmania major promastigotes, resazurin fluorescence viability; inhibition, % at 10 µM; 9% of 200,000 active; in the data active means inhibition above about 50%;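 further: promastigotes grown with compound for 44 hours at 28 °C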
# PMI act = activators of human PMI, primary screen, biochemical, fluorescence intensity, near-Km mannose 6-phosphate; Mannose-6-phosphate isomerase (Homo sapiens), P34949; purified human PMI, coupled resazurin fluorescence, 20 min; hits give high values; 1 = vehicle control, 0 substrate-free wells; activation factor at 20 µM; 0.005% of 190,000 active; AID 1214, 2008;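 active means activation factor of 2 or more at 20 µM, relative to plate controls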
# bCat KO growth = primary screen for growth suppressors in beta-catenin knockout HCT116 cells (colon tumor, human). HCT116 beta-catenin knockout viability, CellTiter-Glo, 60 h; hits give low values. viability, % at 10 µM. 1.5% of 140,000 active. AID 818, 2007;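 active means viability at or under a set limit, the compound median less 4 SD, cut at about 6% in these data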;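 further: 0% = Hyamine 1622 control at 20 µM and 100% = untreated cell control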
# Starred values were filed as active, the others as inactive; x = not tested or not shown.
SMILES,PTEN del growth,PMI act satM6P,L major viab,PMI act,bCat KO growth
S=C(N=Nc1ccccc1)NNc1ccccc1,92,2.7*,-2,1.8,89
Cc1nc2sc(C(c3ccc(F)cc3)N3CCN(C(=O)c4ccco4)CC3)c(O)n2n1 (stereo unspecified),98,1,-5,1,93
Cc1cc(N/N=C/c2ccc(O)c(C)c2O)nc(-c2ccccc2O)n1,1.8*,0.7,93*,0.8,1.7*
CCOc1ccccc1N1CCN(S(=O)(=O)c2ccc3c4c(cccc24)C(=O)N3)CC1,81,0.8,74*,0.6,83
Cc1cc(C)cc(CC(Cc2nc3ccccc3[nH]2)c2nc3ccccc3[nH]2)c1 (stereo unspecified),34,0.8,91*,0.8,49
CN1CCN(C(=O)c2cc3nc(-c4ccc(F)cc4)cc(C(F)(F)F)n3n2)CC1,88,1,4,1.1,91
CCSc1nnc(NC(=O)C2CCN(S(=O)(=O)c3ccccc3C(F)(F)F)CC2)s1,68,0.9,55*,0.8,76
Cc1ccc(CN2CCN(/N=C/c3ccc(C(F)(F)F)cc3)CC2)cc1,93,1,37,0.9,86
O=C(COc1cc(Cl)c(Cl)cc1Cl)NC(=O)Nc1ccc2c(c1)OCCO2,97,1,63*,0.9,99
Clc1ccc(C[n+]2csc3ccccc32)cc1,92,2.2*,0,1.4,104
COc1cccc(CC2(CO)CCCN(Cc3ccc(C)s3)C2)c1 (stereo unspecified),x,1,67*,1,x
CCN1CCN(C(=O)c2ccc(CSc3ccc(C)cc3)cc2)CC1,80,1,100*,1,94
c1ccc(OCCn2cnc3ccccc32)cc1,97,0.9,52*,0.9,110
CC(C)CN(CC(C)C)c1nnc(N)s1,91,1.1,-9,1.1,92
COc1cc(NS(C)(=O)=O)c(OC)cc1NC(=O)c1cccc(F)c1,98,1,-5,0.9,94
CC(C)C(=O)Nc1sc2c(c1-c1nc3ccccc3[nH]1)CCCC2,77,1.3,61*,1.1,79
COc1ccc(Br)cc1S(=O)(=O)n1ccnc1,x,1.1,63*,1.3,x
O=C(N/N=C/C=C/c1ccco1)c1cccnc1,85,1.1,-5,1,89
CN1CCN(C2=C(Cl)C(=O)N(C3CCCCC3)C2=O)CC1,85,0.9,95*,1,80
CCOc1cc(C)c(Cl)cc1S(=O)(=O)n1ccnc1,x,0.9,92*,1.1,x
CCCCOc1ccc(Br)cc1CSC(=N)N,12,1,99*,1.1,11
COc1ccc(-n2c(SCC3OCCO3)nc3c(sc(=S)n3-c3ccccc3)c2=O)cc1OC,x,0.9,0,1,x
O=C(NC1CC1)C1=COCCO1,95,1,-1,1,97
CN1CCN(NC(=O)c2cccc(Br)c2)CC1,96,1.1,1,1.1,91
FC(F)(F)c1cc(C(F)(F)F)c2ccc(N3CCN(c4ccc(Cl)cc4)CC3)nc2n1,71,1,9,0.9,74
SMILES,PTEN del growth,PMI act satM6P,L major viab,PMI act,bCat KO growth
COc1ccc(C2CC(c3ccccc3)=NN2C(=O)CSc2ncccn2)cc1 (stereo unspecified),88,1,18,0.9,85
O=C(Nc1ccccc1OC(F)F)c1ccc(Br)o1,89,0.9,-4,0.9,89
Clc1ccc(Sc2ccc(/C=N/n3cnnc3)o2)cc1,88,0.9,66*,1.1,80
Cc1ccc(-c2cc(C(F)F)nc(NCc3cccs3)n2)cc1,76,0.9,-6,0.9,98
COc1ccc(CN2CCN(C(=O)C3CCC(CNS(=O)(=O)c4ccccc4)CC3)CC2)c(OC)c1OC (stereo unspecified),x,1,4,0.9,x
COc1cccc(C2=NN(S(C)(=O)=O)C(c3cccs3)C2)c1 (stereo unspecified),x,1,4,1,x
CCOC(=O)C1CCN(c2c(C(=O)c3ccccc3)cnc3ccc(CC)cc23)CC1,x,0.9,55*,1,x
Cc1ccc(NC(=S)N2CCC(N(C)CC3CCCO3)CC2)c(C)c1 (stereo unspecified),91,1,90*,1,88
CCCCNCCOCCOc1ccccc1-c1ccccc1,74,1.1,92*,1,65
COc1cccc(/C=N/NC(=O)C(=O)N2CCCC2)c1OC,90,0.9,2,1,85
COc1ccc(NC(=O)COc2ccc(CNCCCN3CCOCC3)cc2OC)cc1,88,1.1,-2,1.1,88
CCc1ccccc1NC(=O)C(CC)Sc1nc2cc3c(cc2c(=O)n1Cc1ccco1)OCO3 (stereo unspecified),101,0.8,100*,0.9,102
CC(C)(C)c1ccccc1NC(=S)NC1CCCCC1,x,0.9,19,1,x
O=C(COC(=O)c1cc(Cl)ccc1[N+](=O)[O-])NCc1ccc(Cl)cc1Cl,84,1,62*,1,99
COc1cccc(C2CC(c3cccc(NS(C)(=O)=O)c3)=NN2C(=O)c2ccccc2)c1OC (stereo unspecified),79,1,3,1,83
CCn1c(-c2ccccc2Cl)nn(CC(=O)Nc2cc(Cl)ccc2Cl)c1=S,91,1,-2,0.9,83
Cc1nc([N+](=O)[O-])c(C(=O)OCc2ccccc2C#N)n1C,x,1,5,1,x
O=C(c1ccc(CNc2c(NC3CCCCC3)c(=O)c2=O)cc1)N1CCc2ccccc21,83,1,-4,1.1,91
CCCC(=O)NC(=S)Nc1ccc(NC(=O)C(C)C)c(OC)c1,106,1,-4,0.9,100
CCCCCn1c(=O)[nH]c2cc(C(=O)NCc3ccco3)ccc2c1=O,64,1,-3,1,63
OC1(c2ccccc2)CCN(Cc2ccccc2)C2CCCCC21 (stereo unspecified),70,1.1,97*,0.9,70
O=C(/C=C/NCC(=O)c1ccccc1)c1ccc(Br)cc1,96,2.1*,-1,1.6,96
Cc1ccc2nc(-c3ccncc3)c(Nc3ccccc3)n2c1,73,1,97*,0.8,80
COc1ccc(-c2cc(=O)oc3c(C)c(OC(=O)c4cccs4)ccc23)cc1,92,1.1,-3,1,88
